Assay results as given in ChEMBL document CHEMBL2346640, “Bromo-deaza-SAH: a potent and selective DOT1L inhibitor” (Bioorg Med Chem, 2013).
Calls of active or inactive are those of the source. The rule behind the calls is not given here.

How the values were obtained:
[1] = molecular target: T1, Nicotinamide N-methyltransferase (Homo sapiens, UniProt P40261); experiment: Inhibition of recombinant full length human NNMT measured for 30 mins by SAHH-coupled fluorescence assay
T1 sequence (P40261 whole entry): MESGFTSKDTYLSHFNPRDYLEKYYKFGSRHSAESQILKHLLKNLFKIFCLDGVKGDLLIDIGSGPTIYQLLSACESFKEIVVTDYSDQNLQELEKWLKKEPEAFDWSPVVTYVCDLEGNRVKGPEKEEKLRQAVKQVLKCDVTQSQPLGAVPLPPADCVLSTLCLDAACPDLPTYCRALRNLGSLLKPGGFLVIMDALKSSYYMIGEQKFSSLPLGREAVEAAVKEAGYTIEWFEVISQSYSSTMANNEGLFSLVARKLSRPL
Summary of the method: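 Compound at 0.1–100 µM. Fluorescence (ex 360, em 528 nm) followed for 30 min; rates taken from initial linear slopes and expressed as % activity. IC50 from a four-parameter logistic fit; SD from three independent experiments.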

[2] = molecular target: DNA (cytosine-5)-methyltransferase 1 (Homo sapiens, UniProt P26358); experiment: Inhibition of DNMT1 (unknown origin) using [3H]-SAM assessed as inhibition of dsDNA methylation after 1 hr by scintillation proximity assay
DNA (cytosine-5)-methyltransferase 1, sequence (P26358 whole entry): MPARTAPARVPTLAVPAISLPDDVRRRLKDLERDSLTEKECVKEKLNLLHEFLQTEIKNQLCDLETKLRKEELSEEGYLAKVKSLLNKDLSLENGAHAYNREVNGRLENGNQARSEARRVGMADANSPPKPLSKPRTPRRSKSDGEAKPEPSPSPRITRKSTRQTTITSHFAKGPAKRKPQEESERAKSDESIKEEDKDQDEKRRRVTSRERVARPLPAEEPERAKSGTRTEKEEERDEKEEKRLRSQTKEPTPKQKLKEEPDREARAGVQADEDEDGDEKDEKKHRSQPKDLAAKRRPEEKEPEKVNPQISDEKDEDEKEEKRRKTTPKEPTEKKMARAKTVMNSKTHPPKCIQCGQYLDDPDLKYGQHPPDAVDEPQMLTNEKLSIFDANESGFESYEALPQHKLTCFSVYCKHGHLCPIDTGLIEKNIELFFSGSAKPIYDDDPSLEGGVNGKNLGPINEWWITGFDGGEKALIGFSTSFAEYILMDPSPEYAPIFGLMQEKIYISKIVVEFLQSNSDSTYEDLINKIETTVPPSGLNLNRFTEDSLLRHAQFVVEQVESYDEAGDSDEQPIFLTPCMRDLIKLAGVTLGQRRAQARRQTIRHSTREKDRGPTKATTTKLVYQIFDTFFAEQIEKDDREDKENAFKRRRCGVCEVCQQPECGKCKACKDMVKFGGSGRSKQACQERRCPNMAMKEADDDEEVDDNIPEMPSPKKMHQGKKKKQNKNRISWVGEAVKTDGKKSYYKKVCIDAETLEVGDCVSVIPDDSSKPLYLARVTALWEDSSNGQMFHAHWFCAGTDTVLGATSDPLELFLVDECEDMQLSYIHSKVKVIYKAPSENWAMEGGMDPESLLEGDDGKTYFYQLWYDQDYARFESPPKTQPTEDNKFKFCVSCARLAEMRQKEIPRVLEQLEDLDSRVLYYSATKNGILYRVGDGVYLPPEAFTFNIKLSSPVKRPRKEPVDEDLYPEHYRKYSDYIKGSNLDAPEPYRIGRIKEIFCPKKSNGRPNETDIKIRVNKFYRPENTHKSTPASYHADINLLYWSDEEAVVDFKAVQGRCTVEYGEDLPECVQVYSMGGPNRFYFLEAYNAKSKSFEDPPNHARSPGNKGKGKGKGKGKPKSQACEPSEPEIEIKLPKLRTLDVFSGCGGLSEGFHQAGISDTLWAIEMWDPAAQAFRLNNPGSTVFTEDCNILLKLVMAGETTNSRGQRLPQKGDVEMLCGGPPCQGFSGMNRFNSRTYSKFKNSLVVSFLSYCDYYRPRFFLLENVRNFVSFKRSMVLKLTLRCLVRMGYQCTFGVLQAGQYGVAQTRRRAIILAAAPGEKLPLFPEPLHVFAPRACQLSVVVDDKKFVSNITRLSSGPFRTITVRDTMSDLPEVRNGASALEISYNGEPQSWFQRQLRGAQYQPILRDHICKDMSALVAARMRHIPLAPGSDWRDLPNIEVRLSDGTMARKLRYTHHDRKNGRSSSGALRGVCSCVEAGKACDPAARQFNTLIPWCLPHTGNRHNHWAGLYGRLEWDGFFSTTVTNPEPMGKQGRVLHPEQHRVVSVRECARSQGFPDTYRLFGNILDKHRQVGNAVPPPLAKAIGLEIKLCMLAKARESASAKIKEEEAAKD
Summary of the method: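 Incubated 1 h at 37 °C, quenched with guanidine HCl, then counted on a Flashplate. IC50 was taken at the SAM Km and converted to Ki as IC50/2.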

[3] = molecular target: Protein arginine N-methyltransferase 3 (Homo sapiens, UniProt O60678); experiment: Inhibition of PRMT3 (unknown origin) using [3H]SAM assessed as inhibition of biotinylated-H4 (1 to 24 amino acid residues) methylation after 1 hr by scintillation proximity assay
Protein arginine N-methyltransferase 3, sequence (O60678 whole entry, the tested form may be a part): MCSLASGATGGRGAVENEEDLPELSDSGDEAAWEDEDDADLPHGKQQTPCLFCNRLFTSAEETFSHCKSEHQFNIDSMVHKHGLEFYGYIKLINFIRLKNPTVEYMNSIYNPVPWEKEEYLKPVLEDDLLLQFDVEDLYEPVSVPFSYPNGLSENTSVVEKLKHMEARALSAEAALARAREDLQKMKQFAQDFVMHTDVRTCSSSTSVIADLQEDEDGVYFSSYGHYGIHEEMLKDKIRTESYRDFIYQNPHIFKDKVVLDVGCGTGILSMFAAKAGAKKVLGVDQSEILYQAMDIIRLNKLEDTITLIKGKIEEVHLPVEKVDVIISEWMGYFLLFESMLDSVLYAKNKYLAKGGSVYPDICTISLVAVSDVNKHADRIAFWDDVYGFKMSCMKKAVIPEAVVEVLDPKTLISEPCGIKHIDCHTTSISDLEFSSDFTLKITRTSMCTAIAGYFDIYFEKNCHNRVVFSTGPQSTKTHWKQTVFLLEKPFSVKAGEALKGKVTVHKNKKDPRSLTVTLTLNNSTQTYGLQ

[4] = molecular target: Protein arginine N-methyltransferase 5 (Homo sapiens, UniProt O14744); experiment: Inhibition of PRMT5 (unknown origin) using [3H]SAM after 1 hr by scintillation proximity assay
Protein arginine N-methyltransferase 5, sequence (O14744 whole entry): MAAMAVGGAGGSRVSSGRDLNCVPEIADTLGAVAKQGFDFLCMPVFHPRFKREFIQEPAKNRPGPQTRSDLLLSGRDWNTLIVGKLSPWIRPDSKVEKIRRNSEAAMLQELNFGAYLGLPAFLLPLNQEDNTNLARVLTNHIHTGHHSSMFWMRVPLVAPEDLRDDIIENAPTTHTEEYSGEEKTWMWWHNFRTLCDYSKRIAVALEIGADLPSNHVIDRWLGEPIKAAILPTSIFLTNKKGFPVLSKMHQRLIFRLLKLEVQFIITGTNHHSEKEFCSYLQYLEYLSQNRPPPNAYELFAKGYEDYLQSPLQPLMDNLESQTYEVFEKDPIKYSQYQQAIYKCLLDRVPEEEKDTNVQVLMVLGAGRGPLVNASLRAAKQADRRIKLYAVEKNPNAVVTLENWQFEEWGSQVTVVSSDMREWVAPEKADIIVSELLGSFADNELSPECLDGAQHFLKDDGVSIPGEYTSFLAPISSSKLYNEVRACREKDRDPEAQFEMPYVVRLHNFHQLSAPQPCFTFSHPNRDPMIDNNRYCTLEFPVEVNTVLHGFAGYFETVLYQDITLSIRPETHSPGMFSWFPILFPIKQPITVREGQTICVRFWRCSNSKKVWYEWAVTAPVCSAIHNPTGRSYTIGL
Summary of the method: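 Triplicates, 1 h at room temperature, compound at 100 nM–100 µM. Guanidine quench, then Flashplate counting. Ki calculated as IC50/2.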

[5] = molecular target: T2, Histone-lysine N-methyltransferase EHMT2 (Homo sapiens) (UniProt Q96KQ7); experiment: Inhibition of G9a (unknown origin) using [3H]SAM assessed as inhibition of biotinylated-H3 (1 to 25 amino acid residues) methylation after 1 hr by scintillation proximity assay
T2 sequence (whole entry): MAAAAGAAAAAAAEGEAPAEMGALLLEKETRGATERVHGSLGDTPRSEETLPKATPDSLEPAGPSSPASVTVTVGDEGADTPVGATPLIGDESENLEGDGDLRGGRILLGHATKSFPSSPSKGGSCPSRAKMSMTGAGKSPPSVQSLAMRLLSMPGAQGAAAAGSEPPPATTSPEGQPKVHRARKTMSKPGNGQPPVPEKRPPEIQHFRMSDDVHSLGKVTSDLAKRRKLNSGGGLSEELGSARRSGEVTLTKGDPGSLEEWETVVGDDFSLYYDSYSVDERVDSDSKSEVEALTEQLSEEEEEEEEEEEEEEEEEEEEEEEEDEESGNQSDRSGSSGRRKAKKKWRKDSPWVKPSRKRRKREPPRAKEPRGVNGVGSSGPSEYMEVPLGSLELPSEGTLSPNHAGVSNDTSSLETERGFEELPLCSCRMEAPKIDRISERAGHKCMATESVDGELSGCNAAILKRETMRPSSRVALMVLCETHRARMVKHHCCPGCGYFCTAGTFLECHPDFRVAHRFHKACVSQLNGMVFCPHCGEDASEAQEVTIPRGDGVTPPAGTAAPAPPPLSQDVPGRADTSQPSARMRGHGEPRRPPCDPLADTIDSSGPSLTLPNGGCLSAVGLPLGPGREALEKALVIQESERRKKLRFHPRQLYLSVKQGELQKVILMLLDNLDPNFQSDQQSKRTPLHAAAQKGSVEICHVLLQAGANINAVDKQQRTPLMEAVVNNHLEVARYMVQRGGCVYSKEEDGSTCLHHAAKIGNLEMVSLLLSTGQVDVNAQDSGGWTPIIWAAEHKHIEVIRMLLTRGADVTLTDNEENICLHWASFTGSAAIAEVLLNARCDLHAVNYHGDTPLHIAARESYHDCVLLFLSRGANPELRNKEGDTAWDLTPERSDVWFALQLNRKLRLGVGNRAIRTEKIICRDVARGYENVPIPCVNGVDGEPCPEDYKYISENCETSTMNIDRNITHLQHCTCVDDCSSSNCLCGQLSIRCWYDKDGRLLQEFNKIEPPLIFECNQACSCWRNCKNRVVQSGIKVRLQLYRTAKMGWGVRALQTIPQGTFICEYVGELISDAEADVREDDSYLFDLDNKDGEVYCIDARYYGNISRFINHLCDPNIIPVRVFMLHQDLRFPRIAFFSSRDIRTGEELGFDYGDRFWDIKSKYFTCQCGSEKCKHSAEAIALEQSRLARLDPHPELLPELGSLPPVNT
Summary of the method: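 Triplicates, 1 h at room temperature. Guanidine HCl stop, then Flashplate CPM. Compound at 100 nM–100 µM. Activity normalised to no-compound (100%) and no-enzyme (0%) controls. Ki = IC50/2.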

[6] = molecular target: T3, Histone-lysine N-methyltransferase SETD7 (Homo sapiens) (UniProt Q8WTS6); experiment: Inhibition of SETD7 (unknown origin) using [3H]SAM assessed as inhibition of biotinylated-H3 (1 to 25 amino acid residues) methylation at 0.1 to 100 uM after 1 hr by scintillation proximity assay
T3 sequence (whole entry): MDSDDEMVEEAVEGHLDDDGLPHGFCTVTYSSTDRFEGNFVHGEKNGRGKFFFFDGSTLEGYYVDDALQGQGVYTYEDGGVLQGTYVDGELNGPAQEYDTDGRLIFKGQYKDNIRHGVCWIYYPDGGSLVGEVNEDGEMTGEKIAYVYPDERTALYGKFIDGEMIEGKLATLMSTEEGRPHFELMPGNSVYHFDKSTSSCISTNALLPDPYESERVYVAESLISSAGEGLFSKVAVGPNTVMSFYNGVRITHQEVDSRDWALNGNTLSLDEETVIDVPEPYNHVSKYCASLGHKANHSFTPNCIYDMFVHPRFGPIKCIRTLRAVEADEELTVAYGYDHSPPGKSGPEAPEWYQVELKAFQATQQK
Summary of the method: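 Triplicates, 1 h at room temperature, compound at 100 nM–100 µM. Guanidine HCl stop, then Flashplate CPM normalised to controls. Ki = IC50/2.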

[7] = molecular target: Histone-lysine N-methyltransferase SUV39H2 (Homo sapiens) (UniProt Q9H5I1); experiment: Inhibition of SUV39H2 (unknown origin) using [3H]SAM assessed as inhibition of biotinylated-H3 (1 to 25 amino acid residues) methylation at 0.1 to 100 uM after 1 hr by scintillation proximity assay
Histone-lysine N-methyltransferase SUV39H2 (Homo sapiens), sequence (Q9H5I1 whole entry, the tested form may be a part): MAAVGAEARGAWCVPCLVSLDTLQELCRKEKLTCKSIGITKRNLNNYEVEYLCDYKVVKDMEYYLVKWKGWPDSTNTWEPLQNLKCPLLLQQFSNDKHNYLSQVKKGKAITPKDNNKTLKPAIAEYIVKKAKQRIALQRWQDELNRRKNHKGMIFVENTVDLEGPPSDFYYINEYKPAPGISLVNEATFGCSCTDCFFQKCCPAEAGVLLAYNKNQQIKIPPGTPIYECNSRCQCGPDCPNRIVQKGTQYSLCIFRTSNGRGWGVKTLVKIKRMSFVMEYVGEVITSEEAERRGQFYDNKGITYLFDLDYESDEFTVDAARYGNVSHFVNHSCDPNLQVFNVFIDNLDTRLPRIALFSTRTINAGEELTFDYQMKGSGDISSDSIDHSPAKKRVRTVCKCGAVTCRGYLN
Summary of the method: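 Triplicate 1 h room-temperature reactions with compound at 100 nM–100 µM. Read on Flashplate after guanidine quench. Ki = IC50/2.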

[8] = molecular target: T4, Histone-lysine N-methyltransferase EHMT1 (Homo sapiens) (UniProt Q9H9B1); experiment: Inhibition of EHMT1 (unknown origin) using [3H]SAM assessed as inhibition of biotinylated-H3 (1 to 25 amino acid residues) methylation at 0.1 to 100 uM after 1 hr by scintillation proximity assay
T4 sequence (whole entry): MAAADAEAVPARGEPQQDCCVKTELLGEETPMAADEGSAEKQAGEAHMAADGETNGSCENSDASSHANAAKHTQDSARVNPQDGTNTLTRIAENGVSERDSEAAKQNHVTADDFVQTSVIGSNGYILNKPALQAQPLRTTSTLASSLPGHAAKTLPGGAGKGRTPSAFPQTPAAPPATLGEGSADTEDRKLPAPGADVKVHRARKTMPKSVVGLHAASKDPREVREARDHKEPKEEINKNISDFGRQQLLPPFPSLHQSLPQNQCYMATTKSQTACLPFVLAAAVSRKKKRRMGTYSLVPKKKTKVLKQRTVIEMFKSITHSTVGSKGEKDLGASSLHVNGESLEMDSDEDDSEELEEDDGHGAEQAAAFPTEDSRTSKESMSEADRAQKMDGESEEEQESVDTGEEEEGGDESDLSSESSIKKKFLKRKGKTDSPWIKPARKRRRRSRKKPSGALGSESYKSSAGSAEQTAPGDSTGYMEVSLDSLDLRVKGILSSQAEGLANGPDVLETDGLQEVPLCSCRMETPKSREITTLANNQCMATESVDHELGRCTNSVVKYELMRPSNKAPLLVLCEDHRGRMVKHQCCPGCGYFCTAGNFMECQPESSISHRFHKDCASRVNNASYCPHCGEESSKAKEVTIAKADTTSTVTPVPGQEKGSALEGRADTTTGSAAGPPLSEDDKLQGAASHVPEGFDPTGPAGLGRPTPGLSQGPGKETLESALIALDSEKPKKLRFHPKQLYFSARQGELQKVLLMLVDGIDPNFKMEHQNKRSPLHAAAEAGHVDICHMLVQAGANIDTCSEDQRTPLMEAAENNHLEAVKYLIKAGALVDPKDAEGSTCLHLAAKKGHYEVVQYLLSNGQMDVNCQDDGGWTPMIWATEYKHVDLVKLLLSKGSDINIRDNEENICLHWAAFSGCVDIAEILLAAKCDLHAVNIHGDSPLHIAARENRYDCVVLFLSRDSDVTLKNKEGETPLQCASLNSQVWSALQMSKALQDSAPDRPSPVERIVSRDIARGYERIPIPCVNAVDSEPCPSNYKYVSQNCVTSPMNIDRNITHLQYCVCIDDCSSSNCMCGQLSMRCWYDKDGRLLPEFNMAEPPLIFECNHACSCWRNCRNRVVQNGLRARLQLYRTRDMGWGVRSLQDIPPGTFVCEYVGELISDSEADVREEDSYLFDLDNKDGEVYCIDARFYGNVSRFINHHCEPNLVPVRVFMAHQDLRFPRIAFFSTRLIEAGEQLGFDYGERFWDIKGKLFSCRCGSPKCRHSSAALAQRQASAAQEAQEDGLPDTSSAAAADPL
Summary of the method: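 Triplicates, 1 h at room temperature. Compound range 100 nM–100 µM. Guanidine stop, then Flashplate counting against no-compound and no-enzyme controls. Ki derived as IC50/2.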

[9] = molecular target: Histone-lysine N-methyltransferase 2A (Homo sapiens) (UniProt Q03164); experiment: Inhibition of MLL1 (unknown origin) using [3H]SAM assessed as inhibition of biotinylated-H3 (1 to 25 amino acid residues) methylation at 0.1 to 100 uM after 1 hr by scintillation proximity assay
[10] = molecular target: T5, N-lysine methyltransferase KMT5A (Homo sapiens) (UniProt Q9NQR1); experiment: Inhibition of SETD8 (unknown origin) using [3H]SAM assessed as inhibition of biotinylated-H4 (1 to 24 amino acid residues) methylation at 0.1 to 100 uM after 1 hr by scintillation proximity assay
T5 sequence (whole entry): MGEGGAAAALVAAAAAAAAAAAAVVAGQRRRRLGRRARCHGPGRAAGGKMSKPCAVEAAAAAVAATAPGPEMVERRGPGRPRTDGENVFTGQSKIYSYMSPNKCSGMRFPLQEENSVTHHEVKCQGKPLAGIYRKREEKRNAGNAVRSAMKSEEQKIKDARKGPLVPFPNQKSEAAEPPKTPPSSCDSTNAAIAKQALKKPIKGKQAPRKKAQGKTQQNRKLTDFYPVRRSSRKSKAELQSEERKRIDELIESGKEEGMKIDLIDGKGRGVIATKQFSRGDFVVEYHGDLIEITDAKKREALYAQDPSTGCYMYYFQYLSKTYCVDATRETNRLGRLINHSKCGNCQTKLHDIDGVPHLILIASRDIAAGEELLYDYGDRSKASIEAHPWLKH

Homo sapiens = species: Homo sapiens; experiment: Inhibition of PRC2 complex (unknown origin) using [3H]SAM assessed as inhibition of biotinylated-H3 (21 to 44 amino acid residues) methylation at 0.1 to 100 uM after 1 hr by scintillation proximity assay

IC50 [1]: 1500 nM
Ki [1]: 750 nM
IC50 [2]: 1900 nM
Ki [2]: 950 nM
IC50 [3]: 2300 nM
Ki [3]: 1150 nM
IC50 [4]: 2300 nM
Ki [4]: 1150 nM
inhibition [5]: inactive
inhibition [6]: inactive
inhibition [7]: inactive
inhibition [8]: inactive
inhibition [9]: inactive
inhibition [10]: inactive
inhibition (Homo sapiens): inactive
SMILES: Nc1ncnc2c1c(Br)cn2[C@@H]1O[C@H](CSCC[C@H](N)C(=O)O)[C@@H](O)[C@H]1O
